MIC data for four compounds are collected here from ChEMBL document CHEMBL1145490, “Beta-lactam resistance in Haemophilus parasuis Is mediated by plasmid pB1000 bearing blaROB-1” (2007).

Common to all, as to assay type: functional
The test system of assay [1] is Escherichia coli. Description: Antimicrobial activity against Escherichia coli pB1000 expressing ROB1 beta lactamase.
Assay [2] deals with Haemophilus parasuis. The assay can be described thus: Antimicrobial activity against Haemophilus parasuis BB 1024. Conditions: Glaesserella parasuis. Summed up:
(§1)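 H. parasuis isolates grown on chocolate agar and in Haemophilus test medium broth at 37°C under microaerophilic conditions (5% CO2). Susceptibility was profiled by disk diffusion and broth microdilution in Haemophilus test medium for fastidious bacteria, following a previously described method.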

Assay [3] deals with Haemophilus parasuis. Description: Antimicrobial activity against Haemophilus parasuis BB 1025. The conditions noted are these: Glaesserella parasuis. Summed up:
as §1

Assay [4] concerns Haemophilus parasuis. Description: Antimicrobial activity against Haemophilus parasuis BB 1022. The conditions noted are these: Glaesserella parasuis. The procedure, abridged: as §1
Assay [5] relates to Haemophilus parasuis. Description: Antimicrobial activity against Haemophilus parasuis BB 1020. Conditions: Glaesserella parasuis. Summed up: as §1
In assay [6] the test system is Haemophilus parasuis. The assay can be described thus: Antimicrobial activity against Haemophilus parasuis BB 1023. The conditions noted are these: Glaesserella parasuis. Summed up:
as §1

The test system of assay [7] is Haemophilus parasuis. The assay can be described thus: Antimicrobial activity against Haemophilus parasuis BB 1019. The conditions noted are these: Glaesserella parasuis. Summed up:
as §1

Assay [8] concerns Haemophilus parasuis. The assay can be described thus: Antimicrobial activity against Haemophilus parasuis BB 1021. Conditions: Glaesserella parasuis. The procedure, abridged:
as §1

Assay [9] concerns Escherichia coli. Description: Antimicrobial activity against Escherichia coli.
The test system of assay [10] is Haemophilus parasuis. The assay can be described thus: Antimicrobial activity against Haemophilus parasuis ATCC 19417. Conditions: Glaesserella parasuis. Summed up: as §1
The subject of assay [11] is Haemophilus parasuis. Description: Antimicrobial activity against Haemophilus parasuis BB 1026. The conditions noted are these: Glaesserella parasuis. Summed up: as §1
The test system of assay [12] is Haemophilus parasuis. Description: Antimicrobial activity against Haemophilus parasuis BB 1018. Conditions: Glaesserella parasuis. The procedure, abridged:
as §1

Values after ≈ are worked out from the molar mass of the structure shown.

By MIC is commonly meant the smallest concentration in the dilution series that meets the test's criterion for growth inhibition. The low end stands for greater potency, the high end for weaker potency. Turning to `Cc1onc(-c2ccccc2)c1C(=O)N[C@@H]1C(=O)N2[C@@H]1SC(C)(C)[C@@H]2C(=O)O` [OXACILLIN], the minimum inhibitory concentration (MIC) in the assay with Escherichia coli [1] is over 4 µg/mL; against Haemophilus parasuis [2], at most 0.25 µg/mL; against Haemophilus parasuis [3], at most 0.25 µg/mL; with Haemophilus parasuis [4], at most 0.25 µg/mL; with Haemophilus parasuis [5] it was at most 0.25 µg/mL; against Haemophilus parasuis [6], at most 0.25 µg/mL. Besides, the minimum inhibitory concentration (MIC) is at most 0.25 µg/mL with Haemophilus parasuis [7]; at most 0.25 µg/mL with Haemophilus parasuis [8]; over 4 µg/mL against Escherichia coli [9]; at most 0.25 µg/mL in the assay with Haemophilus parasuis [10]; at most 0.25 µg/mL with Haemophilus parasuis [11]; at most 0.25 µg/mL against Haemophilus parasuis [12].
Turning to `CO/N=C(\C(=O)N[C@@H]1C(=O)N2C(C(=O)O)=C(COC(C)=O)CS[C@H]12)c1csc(N)n1` [CEFOTAXIME], the minimum inhibitory concentration (MIC) in the assay on Escherichia coli [1] was 0.06 µg/mL (≈ 0.132 µM); against Haemophilus parasuis [2], 0.06 µg/mL (≈ 0.132 µM); in the assay with Haemophilus parasuis [3] it was 0.06 µg/mL (≈ 0.132 µM); against Haemophilus parasuis [4], 0.06 µg/mL (≈ 0.132 µM); with Haemophilus parasuis [5], at most 0.03 µg/mL; against Haemophilus parasuis [6] it was 0.12 µg/mL (≈ 0.263 µM). The minimum inhibitory concentration (MIC) is 0.06 µg/mL (≈ 0.132 µM) in the assay on Haemophilus parasuis [7]; 0.06 µg/mL (≈ 0.132 µM) in the assay with Haemophilus parasuis [8]; 0.06 µg/mL (≈ 0.132 µM) against Escherichia coli [9]; at most 0.03 µg/mL in the assay on Haemophilus parasuis [10]; at most 0.03 µg/mL against Haemophilus parasuis [11]; 0.06 µg/mL (≈ 0.132 µM) in the assay with Haemophilus parasuis [12].
In the case of `N[C@@H](C(=O)N[C@@H]1C(=O)N2C(C(=O)O)=C(Cl)CS[C@H]12)c1ccccc1` [CEFACLOR ANHYDROUS], the MIC against Escherichia coli [1] is 128 µg/mL (≈ 348 µM); with Haemophilus parasuis [2], over 16 µg/mL; against Haemophilus parasuis [3] it was over 16 µg/mL; against Haemophilus parasuis [4], over 16 µg/mL; in the assay with Haemophilus parasuis [5], over 16 µg/mL; in the assay on Haemophilus parasuis [6], over 16 µg/mL. The MIC in the assay with Haemophilus parasuis [7] is over 16 µg/mL; against Haemophilus parasuis [8], over 16 µg/mL; in the assay on Escherichia coli [9] it was 8 µg/mL (≈ 21.8 µM); in the assay on Haemophilus parasuis [10] it was at most 1 µg/mL; in the assay with Haemophilus parasuis [11] it was at most 1 µg/mL; in the assay on Haemophilus parasuis [12], over 16 µg/mL.
For the compound `CC1(C)S[C@@H]2[C@H](NC(=O)[C@H](N)c3ccc(O)cc3)C(=O)N2[C@H]1C(=O)O` [AMOXICILLIN], the MIC against Escherichia coli [1], against Haemophilus parasuis [2], with Haemophilus parasuis [3], with Haemophilus parasuis [4], against Haemophilus parasuis [5] and in the assay with Haemophilus parasuis [6] was over 256 µg/mL in each case. The minimum inhibitory concentration (MIC) in the assay with Haemophilus parasuis [7] is over 256 µg/mL; against Haemophilus parasuis [8], over 256 µg/mL; in the assay on Escherichia coli [9], 4 µg/mL (≈ 10.9 µM); against Haemophilus parasuis [10] it was at most 2 µg/mL; against Haemophilus parasuis [11] it was at most 2 µg/mL; in the assay with Haemophilus parasuis [12], over 256 µg/mL.
